We go through eight compounds from ChEMBL document CHEMBL3271940, “Monoquaternary neuromuscular blocking agents based on 1-tetralone and 1-indanone” (J Med Chem, 1976).

The structures appear in SMILES notation.

The species entered for data set [1] is Felis catus. Kind of data set: Neuromuscular blocking activity in cat assessed as time duration of action of blockade of tibialis muscle twitches at ED50. In kind it is functional.
A short description of data set [2]: Dissociation constant, pKa of the compound in water. In kind it is physicochemical.
The species entered for data set [3] is Felis catus. Kind of data set: Neuromuscular blocking activity in cat assessed as blockade of tibialis muscle twitches. In kind it is functional. The method in brief: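 The reported value is the dose that produced 50% blockade of muscle twitches, given ± standard error together with the number of determinations.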

By pKa is commonly meant the pH at which an ionisable group is half protonated. As usually defined, the ED50 is the dose at which the effect has come halfway, by size or by number of responders. In the case of `C[N+](C)(C)c1ccc2c(c1)CCC/C2=N\N.[I-]`, the Time in the data set filed under Felis catus [1] came to 5.2 min. Moreover, the pKa in data set [2] amounted to 2.5. Further, the ED50 in the data set listed under Felis catus [3] is 0.16 µmol/kg. On to `C[N+](C)(C)c1cccc2c1CCC/C2=N\N.Cc1ccc(S(=O)(=O)[O-])cc1`, for which the ED50 in the data set listed under Felis catus [3] was more than 10 µmol/kg. On the same count and under the same terms, in the case of `C[N+](C)(C)c1ccc2c(c1)/C(=N/N)CCC2.[I-]` it was more than 10 µmol/kg. With `C[N+](C)(C)c1ccc2c(c1)CC/C2=N\N.[I-]`, the Time in the data set filed under Felis catus [1] turned out to be 10 min. Also, the ED50 in the data set listed under Felis catus [3] turned out to be 0.44 µmol/kg.

For `C[N+](C)(C)c1cccc2c1CC/C2=N\N.[I-]`, the ED50 in the data set listed under Felis catus [3] is more than 10 µmol/kg.

Take `C[N+](C)(C)c1ccc2c(c1)/C(=N/N)CC2.[I-]`: in the data set listed under Felis catus [1], the Time was found to be 17.1 min. The ED50 in the data set listed under Felis catus [3] came to 3.98 µmol/kg. As to `CN(C)/N=C1\CCCc2cc([N+](C)(C)C)ccc21.[I-]`, the ED50 in the data set listed under Felis catus [3] was more than 10 µmol/kg. As to `C[N+](C)(C)CCOC(=O)CCC(=O)OCC[N+](C)(C)C.[Cl-].[Cl-]` [SUCCINYLCHOLINE CHLORIDE], the Time in the data set listed under Felis catus [1] was 4.4 min. Further, in the data set listed under Felis catus [3], the ED50 worked out at 0.1 µmol/kg.
